Reference: ChEMBL document CHEMBL2150858 (J Med Chem, 2011)
Values after ≈ are worked out from the molar mass of the structure shown. Blank lines part the entries; values can stand above or below the compound they belong to. Active and inactive are the calls of the source. No cut-off for these calls is given here.

Experiments:
[1] = target: T1, 72 kDa type IV collagenase (Homo sapiens, UniProt P08253); experiment: Inhibition of human recombinant MMP2 using MOCAc-Pro-Leu-Gly-Leu-A2pr(Dnp)-Ala-Arg- NH2 as substrate at 20 ug/ml preincubated for 10 mins measured after 3 hrs by fluorescence assay
How it was run: (§1)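 Fluorogenic MMP assay (modified Knight method) in TNC buffer: 50 mM Tris-HCl pH 7.5, 150 mM NaCl, 10 mM CaCl2, 0.05% Brij-35. Enzyme stock was 5 ng/mL for MMP-2 and 40 ng/mL for MT1-MMP, preincubated with sample 10 min at 37 °C. Substrate solution at 10 μM was added, then incubated 3 h at 37 °C. Fluorescence read at ex 328/em 393 nm; a no-enzyme blank was subtracted. Controls were batimastat and 1% DMSO.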

[2] = target: T2, Matrix metalloproteinase-14 (Homo sapiens, UniProt P50281); experiment: Inhibition of MMP14 using MOCAc-Pro-Leu-Gly-Leu-A2pr(Dnp)-Ala-Arg- NH2 as substrate at 20 ug/ml preincubated for 10 mins measured after 3 hrs by fluorescence assay; how it was run: as §1
Aorta [3] = experiment: Antiangiogenic activity in Fischer rat aorta fragments assessed as vessel outgrowth at 100 ug/mL after 5 days relative to PI-88; assay type: functional
Aorta [4] = experiment: Antiangiogenic activity in Fischer rat aorta fragments assessed as vessel outgrowth at 100 ug/mL after 5 days relative to ageladine-A sulfate; assay type: functional
Aorta [5] = experiment: Antiangiogenic activity in Fischer rat aorta fragments assessed as vessel outgrowth at 100 ug/mL after 5 days; assay type: functional; conditions: 120 h
How it was run: (§2)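 Thoracic aorta rings (1 mm cross-sections) from 3–9 month-old female Fischer rats, each embedded in fibrin gel with 5 μg/mL aprotinin. Compound added from DMSO stock, max final 100 μg/mL, six replicates; 0.1% DMSO vehicle control. Grown 5 days at 37 °C in 5% CO2, medium changed on day 4. On day 5, microvessel outgrowth was scored manually at 40× as percent of field occupied.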

CAKI-1 = experiment: Growth inhibition of human Caki1 cells at 10 uM; assay type: functional; conditions: read-out: GI
Malme-3M = experiment: Induction of cell growth in human MALME-3M cells at 10 uM; assay type: functional
[6] = Toxicity in human NCI-H460 cells; assay type: cell-based; conditions: read-out: LD50 (the source's name)
How it was run: (§3)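 NCI-60 human cancer cell line screen, two-stage. All lines first receive a single 10 μM dose. Selected compounds then go to a five-concentration assay spanning 100 μM to 10 nM, with 48 h exposure. LD50 (cell kill) is derived from the dose-response and kept separate from GI50 (growth retardation without cell death).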

[7] = Toxicity in human M14 cells; assay type: cell-based; conditions: read-out: LD50 (the source's name); how it was run: as §3
[8] = Toxicity in human SK-MEL-5 cells; assay type: cell-based; conditions: read-out: LD50 (the source's name); how it was run: as §3
[9] = Toxicity in human IGROV1 cells; assay type: cell-based, IGROV-1; conditions: read-out: LD50 (the source's name); how it was run: as §3
[10] = Toxicity in human Caki1 cells; assay type: cell-based, CAKI-1; conditions: read-out: LD50 (the source's name); how it was run: as §3
NCI60 = experiment: Growth inhibition of human NCI60 cells at 1 to 10 uM; assay type: functional, cell-based
Aorta [11] = experiment: Antiangiogenic activity in Fischer rat aorta fragments assessed as vessel outgrowth at 10 ug/mL after 5 days; assay type: functional; conditions: 120 h; how it was run: as §2
Aorta [12] = experiment: Antiangiogenic activity in Fischer rat aorta fragments assessed as vessel outgrowth at 1 ug/mL after 5 days; assay type: functional; conditions: 120 h; how it was run: as §2
Aorta [13] = experiment: Antiangiogenic activity in Fischer rat aorta fragments assessed as vessel outgrowth at 0.1 ug/mL after 5 days; assay type: functional; conditions: 120 h; how it was run: as §2
Aorta [14] = experiment: Antiangiogenic activity in Fischer rat aorta fragments assessed as vessel outgrowth after 5 days; assay type: functional, tissue-based; conditions: 120 h; how it was run: as §2
[15] = target: Dual specificity tyrosine-phosphorylation-regulated kinase 1A (Homo sapiens) (UniProt Q13627); experiment: Binding affinity to DYRK1A assessed as ATP binding remaining at 10 uM
How it was run: (§4)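 Ambit phage-display competition binding against immobilized ATP-site ligands. Kinase-tagged T7 phage or HEK-293-expressed DNA-tagged kinases were incubated with liganded streptavidin beads and compound at 10 μM, 1 h at room temperature with shaking. After washing, retained kinase was quantified; readout is percent of control binding remaining.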

[16] = Binding affinity to DYRK2 assessed as ATP binding remaining at 10 uM; how it was run: as §4
[17] = target: Non-receptor tyrosine-protein kinase TYK2 (Homo sapiens) (UniProt P29597); experiment: Binding affinity to JH domain of TYK2 assessed as ATP binding remaining at 10 uM; how it was run: as §4
[18] = target: Mitogen-activated protein kinase kinase kinase 19 (Homo sapiens) (UniProt Q56UN5); experiment: Binding affinity to YSK4 assessed as ATP binding remaining at 10 uM; how it was run: as §4
Mitogen-activated protein kinase kinase kinase 19 (Homo sapiens), sequence (Q56UN5 whole entry): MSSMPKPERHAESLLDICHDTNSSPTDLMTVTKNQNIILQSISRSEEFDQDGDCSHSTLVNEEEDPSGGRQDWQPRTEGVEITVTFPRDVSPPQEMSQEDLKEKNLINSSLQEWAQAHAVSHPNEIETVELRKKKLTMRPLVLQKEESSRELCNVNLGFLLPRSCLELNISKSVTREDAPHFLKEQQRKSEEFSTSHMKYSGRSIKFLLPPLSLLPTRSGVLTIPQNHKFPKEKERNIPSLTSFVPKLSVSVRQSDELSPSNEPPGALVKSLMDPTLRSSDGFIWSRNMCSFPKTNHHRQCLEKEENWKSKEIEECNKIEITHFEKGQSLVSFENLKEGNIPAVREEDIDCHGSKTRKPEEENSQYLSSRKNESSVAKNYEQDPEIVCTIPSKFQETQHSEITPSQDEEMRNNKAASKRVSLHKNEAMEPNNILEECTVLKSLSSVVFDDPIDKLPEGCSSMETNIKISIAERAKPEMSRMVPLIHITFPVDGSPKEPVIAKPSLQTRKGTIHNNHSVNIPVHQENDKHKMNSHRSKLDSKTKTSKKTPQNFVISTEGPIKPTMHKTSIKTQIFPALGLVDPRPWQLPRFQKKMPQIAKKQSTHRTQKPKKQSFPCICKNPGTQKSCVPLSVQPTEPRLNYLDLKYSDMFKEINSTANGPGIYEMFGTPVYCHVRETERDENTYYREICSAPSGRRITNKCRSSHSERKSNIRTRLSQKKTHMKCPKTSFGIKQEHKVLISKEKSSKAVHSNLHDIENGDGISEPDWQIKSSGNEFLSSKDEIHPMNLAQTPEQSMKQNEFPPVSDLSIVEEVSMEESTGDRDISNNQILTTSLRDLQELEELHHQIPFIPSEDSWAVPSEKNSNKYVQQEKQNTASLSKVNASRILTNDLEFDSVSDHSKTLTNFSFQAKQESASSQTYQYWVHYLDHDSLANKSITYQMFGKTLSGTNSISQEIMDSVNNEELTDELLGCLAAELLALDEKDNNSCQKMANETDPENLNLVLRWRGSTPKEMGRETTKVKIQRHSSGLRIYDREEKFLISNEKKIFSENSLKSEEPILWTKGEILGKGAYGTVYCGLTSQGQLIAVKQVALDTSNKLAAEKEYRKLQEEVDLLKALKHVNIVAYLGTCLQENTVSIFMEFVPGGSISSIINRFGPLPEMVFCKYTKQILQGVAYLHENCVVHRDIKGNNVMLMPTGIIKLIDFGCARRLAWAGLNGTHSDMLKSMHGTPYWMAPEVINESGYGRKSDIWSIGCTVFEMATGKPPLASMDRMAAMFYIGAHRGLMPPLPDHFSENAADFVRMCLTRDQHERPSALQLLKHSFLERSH

[19] = target: Calcium/calmodulin-dependent protein kinase type II subunit gamma (Homo sapiens, UniProt Q13555); experiment: Binding affinity to CAMK2G
How it was run: (§5)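 Compounds were diluted from 40× DMSO stocks, 11 concentrations plus blank in duplicate. Incubation 1 h at room temperature with shaking in SeaBlock/PBS/Tween 20/DTT buffer, then bead wash. Kd determined; 40000 nM denotes no binding.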

[20] = target: Calcium/calmodulin-dependent protein kinase kinase 1 (Homo sapiens, UniProt Q8N5S9); experiment: Binding affinity to CAMKK1
Calcium/calmodulin-dependent protein kinase kinase 1, sequence (Q8N5S9 whole entry): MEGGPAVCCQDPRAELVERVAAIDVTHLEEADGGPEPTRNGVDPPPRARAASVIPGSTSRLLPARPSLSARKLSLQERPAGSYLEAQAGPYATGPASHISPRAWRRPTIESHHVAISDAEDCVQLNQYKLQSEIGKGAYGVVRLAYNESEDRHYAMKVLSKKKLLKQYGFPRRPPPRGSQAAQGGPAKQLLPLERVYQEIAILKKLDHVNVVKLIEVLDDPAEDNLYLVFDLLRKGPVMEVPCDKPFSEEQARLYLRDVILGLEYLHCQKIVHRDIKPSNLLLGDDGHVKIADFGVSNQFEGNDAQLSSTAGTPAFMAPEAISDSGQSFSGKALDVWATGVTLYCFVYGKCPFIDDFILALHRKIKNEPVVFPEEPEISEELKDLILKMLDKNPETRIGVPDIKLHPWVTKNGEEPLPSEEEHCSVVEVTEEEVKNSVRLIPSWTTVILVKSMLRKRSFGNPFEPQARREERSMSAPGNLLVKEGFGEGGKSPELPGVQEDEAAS
How it was run: (§6)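 Competition binding run by Ambit. They were mixed with ligand-loaded streptavidin magnetic beads and compound (40× DMSO stocks) in SeaBlock/PBS/Tween/DTT buffer. Incubation was 1 h at room temperature, then beads were washed. KD was determined from 11 concentrations plus a blank, in duplicate. A value of 40000 nM indicates no binding.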

[21] = target: Calcium/calmodulin-dependent protein kinase kinase 2 (Homo sapiens, UniProt Q96RR4); experiment: Binding affinity to CAMKK2; how it was run: as §5
[22] = target: Protein kinase C epsilon type (Homo sapiens, UniProt Q02156); experiment: Binding affinity to PRKCE; how it was run: as §6
Protein kinase C epsilon type, sequence (Q02156 whole entry, canonical isoform): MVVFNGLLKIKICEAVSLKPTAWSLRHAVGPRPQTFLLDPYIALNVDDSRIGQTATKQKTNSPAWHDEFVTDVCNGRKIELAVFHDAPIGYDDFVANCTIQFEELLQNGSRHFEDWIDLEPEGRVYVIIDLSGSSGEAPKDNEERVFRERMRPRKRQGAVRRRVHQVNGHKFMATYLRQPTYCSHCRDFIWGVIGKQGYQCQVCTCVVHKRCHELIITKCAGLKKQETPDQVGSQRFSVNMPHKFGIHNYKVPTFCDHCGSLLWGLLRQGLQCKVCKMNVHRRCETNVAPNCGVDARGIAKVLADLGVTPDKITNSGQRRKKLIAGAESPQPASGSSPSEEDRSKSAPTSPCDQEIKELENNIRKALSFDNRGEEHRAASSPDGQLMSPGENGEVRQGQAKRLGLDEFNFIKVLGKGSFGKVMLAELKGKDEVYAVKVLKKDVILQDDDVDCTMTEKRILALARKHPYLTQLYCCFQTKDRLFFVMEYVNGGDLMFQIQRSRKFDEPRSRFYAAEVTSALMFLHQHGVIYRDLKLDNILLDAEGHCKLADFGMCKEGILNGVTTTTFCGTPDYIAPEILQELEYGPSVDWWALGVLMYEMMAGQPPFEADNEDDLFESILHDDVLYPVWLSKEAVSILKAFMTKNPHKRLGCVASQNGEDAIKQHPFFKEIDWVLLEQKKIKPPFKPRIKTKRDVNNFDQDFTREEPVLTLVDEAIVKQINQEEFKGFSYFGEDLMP

[23] = target: Casein kinase I isoform alpha (Sus scrofa, UniProt O19175); experiment: Inhibition of porcine brain CK1 using RRKHAAIGpSAYSITA as substrate
Casein kinase I isoform alpha, sequence (O19175 whole entry, canonical isoform): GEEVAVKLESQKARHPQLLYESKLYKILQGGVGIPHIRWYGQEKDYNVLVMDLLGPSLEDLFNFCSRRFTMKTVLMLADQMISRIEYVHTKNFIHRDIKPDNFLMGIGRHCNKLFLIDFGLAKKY

[24] = target: T3, Serine/threonine-protein kinase pim-1 (Homo sapiens, UniProt P11309); experiment: Inhibition of human recombinant PIM1 using [gamma-32P] ATP at 100 uM after 30 mins by scintillation counting
How it was run: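 Recombinant human Pim1 assayed as for CDK1/CDK5: histone H1 substrate, 15 μM [γ-32P]ATP final, 30 °C. Read by P81 filter binding and scintillation counting; activity expressed as percent of no-inhibitor control after blank subtraction.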
Target sequence in this assay (P11309 whole entry, looked up): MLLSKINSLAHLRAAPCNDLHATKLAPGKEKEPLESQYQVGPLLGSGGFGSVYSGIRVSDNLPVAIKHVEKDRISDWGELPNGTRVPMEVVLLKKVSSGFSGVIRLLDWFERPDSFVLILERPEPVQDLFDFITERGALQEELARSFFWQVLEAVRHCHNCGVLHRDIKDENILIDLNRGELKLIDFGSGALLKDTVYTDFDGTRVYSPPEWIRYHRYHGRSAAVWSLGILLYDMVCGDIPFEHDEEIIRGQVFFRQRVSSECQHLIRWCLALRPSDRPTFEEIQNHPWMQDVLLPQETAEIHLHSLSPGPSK

[25] = Inhibition of GSK3 at 100 uM
Interstitial collagenase = Interstitial collagenase (Homo sapiens, UniProt P03956); experiment: Inhibition of MMP1
[26] = target: T1, 72 kDa type IV collagenase; experiment: Inhibition of MMP2
How it was run: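 Fluorogenic substrate assay on MMP-2 (5 ng/mL enzyme solution) in TNC buffer (50 mM Tris-HCl pH 7.5, 150 mM NaCl, 10 mM CaCl2, 0.05% Brij-35). Enzyme preincubated with compound for 10 min at 37 °C, then substrate solution (10 μM) added. Fluorescence read at ex 328/em 393 nm after 3 h at 37 °C. An enzyme-free blank was subtracted; batimastat served as positive control and 1% DMSO as negative.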
Target sequence in this assay (P08253 whole entry): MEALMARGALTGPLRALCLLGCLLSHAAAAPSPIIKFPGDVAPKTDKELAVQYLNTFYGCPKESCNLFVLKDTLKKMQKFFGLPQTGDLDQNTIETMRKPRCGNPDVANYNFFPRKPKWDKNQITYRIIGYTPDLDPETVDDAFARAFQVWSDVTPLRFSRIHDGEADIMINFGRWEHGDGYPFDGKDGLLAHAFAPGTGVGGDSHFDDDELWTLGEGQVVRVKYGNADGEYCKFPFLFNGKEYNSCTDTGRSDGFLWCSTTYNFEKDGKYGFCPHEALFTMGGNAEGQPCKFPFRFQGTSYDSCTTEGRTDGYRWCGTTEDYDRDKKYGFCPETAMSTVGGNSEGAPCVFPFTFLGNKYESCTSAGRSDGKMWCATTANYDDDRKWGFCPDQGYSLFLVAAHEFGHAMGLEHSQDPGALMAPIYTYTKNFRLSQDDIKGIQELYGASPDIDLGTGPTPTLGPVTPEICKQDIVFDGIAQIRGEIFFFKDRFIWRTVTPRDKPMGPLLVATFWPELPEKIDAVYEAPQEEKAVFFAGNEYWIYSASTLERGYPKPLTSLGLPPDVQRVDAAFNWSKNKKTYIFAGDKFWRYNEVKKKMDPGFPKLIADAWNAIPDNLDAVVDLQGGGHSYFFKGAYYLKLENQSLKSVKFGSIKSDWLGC

Neutrophil collagenase = Neutrophil collagenase (Homo sapiens, UniProt P22894); experiment: Inhibition of MMP8
Neutrophil collagenase, sequence (P22894 whole entry): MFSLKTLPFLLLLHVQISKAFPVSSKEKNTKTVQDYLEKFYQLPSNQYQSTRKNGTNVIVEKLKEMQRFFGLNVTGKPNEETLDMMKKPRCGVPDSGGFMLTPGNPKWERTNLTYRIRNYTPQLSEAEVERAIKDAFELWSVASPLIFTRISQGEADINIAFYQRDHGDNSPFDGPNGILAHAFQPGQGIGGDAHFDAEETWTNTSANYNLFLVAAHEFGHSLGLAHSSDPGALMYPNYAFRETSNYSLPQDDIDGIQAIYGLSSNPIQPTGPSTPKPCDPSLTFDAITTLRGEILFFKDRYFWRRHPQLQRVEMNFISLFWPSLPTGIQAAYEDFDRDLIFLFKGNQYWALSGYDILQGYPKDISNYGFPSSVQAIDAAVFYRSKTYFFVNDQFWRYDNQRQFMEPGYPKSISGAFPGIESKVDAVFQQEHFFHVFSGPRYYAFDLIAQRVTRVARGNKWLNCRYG

[27] = target: Matrix metalloproteinase-9 (Homo sapiens, UniProt P14780); experiment: Inhibition of MMP9
[28] = target: Macrophage metalloelastase (Homo sapiens, UniProt P39900); experiment: Inhibition of MMP12
Macrophage metalloelastase, sequence (P39900 whole entry): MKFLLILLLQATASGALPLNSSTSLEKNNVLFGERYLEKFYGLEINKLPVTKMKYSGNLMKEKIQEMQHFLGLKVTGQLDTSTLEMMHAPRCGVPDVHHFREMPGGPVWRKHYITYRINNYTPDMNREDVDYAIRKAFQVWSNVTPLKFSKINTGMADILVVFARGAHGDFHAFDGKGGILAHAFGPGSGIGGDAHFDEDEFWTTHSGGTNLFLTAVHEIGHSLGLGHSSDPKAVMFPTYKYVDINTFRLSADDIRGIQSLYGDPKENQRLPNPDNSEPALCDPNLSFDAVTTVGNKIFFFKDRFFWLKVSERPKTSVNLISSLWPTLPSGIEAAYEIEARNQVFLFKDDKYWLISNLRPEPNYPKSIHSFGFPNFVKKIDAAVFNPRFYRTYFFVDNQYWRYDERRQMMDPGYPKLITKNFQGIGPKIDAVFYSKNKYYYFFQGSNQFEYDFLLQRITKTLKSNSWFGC

Collagenase 3 = Collagenase 3 (Homo sapiens, UniProt P45452); experiment: Inhibition of MMP13
[29] = target: T1, 72 kDa type IV collagenase; experiment: Inhibition of human recombinant MMP2 using MOCAc-Pro-Leu-Gly-Leu-A2pr(Dnp)-Ala-Arg- NH2 as substrate preincubated for 10 mins measured after 3 hrs by fluorescence assay
How it was run: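 Fluorogenic MMP-2 inhibition in TNC buffer (50 mM Tris-HCl pH 7.5, 150 mM NaCl, 10 mM CaCl2, 0.02% NaN3, 0.05% Brij-35). Enzyme stock 5 ng/mL preincubated with compound 10 min at 37 °C. Reaction started with substrate solution (10 μM), incubated 3 h at 37 °C. Read at ex 328/em 393 nm. No-enzyme blank subtracted. Batimastat positive control; 1% DMSO negative control.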
Target sequence in this assay (P08253 whole entry): as the sequence (P08253 whole entry) above

[30] = target: T2, Matrix metalloproteinase-14; experiment: Inhibition of MMP14 using MOCAc-Pro-Leu-Gly-Leu-A2pr(Dnp)-Ala-Arg- NH2 as substrate preincubated for 10 mins measured after 3 hrs by fluorescence assay; how it was run: as §1
[31] = target: Dual specificity tyrosine-phosphorylation-regulated kinase 1A (Rattus norvegicus, UniProt Q63470); experiment: Inhibition of rat recombinant GST-fused DYRK1A expressed in Escherichia coli using [gamma-32P] ATP after 30 mins by scintillation counting
How it was run: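 DYRK1A purified by glutathione-agarose affinity chromatography. Product captured on P81 phosphocellulose and washed in phosphoric acid. Blank subtracted; activity expressed as % of uninhibited.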

[32] = target: T3, Serine/threonine-protein kinase pim-1; experiment: Inhibition of human recombinant PIM1 using [gamma-32P] ATP after 30 mins by scintillation counting
How it was run: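 Human recombinant Pim1 was run with histone H1 substrate under the CDK1/CDK5 conditions: 15 μM [γ-32P]ATP at 30 °C for 30 min. Phosphocellulose filter binding and scintillation counting followed. Activity was expressed as % of maximal after blank subtraction, with DMSO controls.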
Target sequence in this assay (P11309 whole entry): as the sequence (P11309 whole entry, looked up) above

Structure (SMILES): Nc1nc2c(-c3ccccn3)nccc2[nH]1
inhibition [1]: 22% | inhibition [2]: 6% | fold change (FC) (Aorta [3]): 14 | fold change (FC) (Aorta [4]): 3 | inhibition at 100 µg/mL (Aorta [5]): 100% | inhibition of growth at 10 µM (CAKI-1): 95% | Activity (Malme-3M): 30% | CC50 [6]: 25 µM | CC50 [7]: 25 µM | CC50 [8]: 25 µM | CC50 [9]: 25 µM | CC50 [10]: 25 µM | growth inhibition (GI) (NCI60): Active | inhibition at 10 µg/mL (Aorta [11]): 56% | inhibition at 1 µg/mL (Aorta [12]): 16% | inhibition at 0.1 µg/mL (Aorta [13]): 4% | IC50 (Aorta [14]): 8 µg/mL (≈ 37.9 µM) | Activity [15]: Active | Activity [16]: Active | Activity [17]: Active | Activity [18]: Active | Kd [19]: 40 µM | Kd [20]: 40 µM | Kd [21]: 40 µM | Kd [22]: 40 µM | IC50 [23]: 10 µM | inhibition [24]: inactive | inhibition [25]: inactive

IC50 (Interstitial collagenase): 5.6 µM | IC50 [26]: 3.36 µM | IC50 (Neutrophil collagenase): 1.09 µM | IC50 [27]: 2.21 µM | IC50 [28]: 0.924 µM | IC50 (Collagenase 3): 1.32 µM | IC50 [29]: 4.76 µM | IC50 [30]: 0.56 µM | IC50 [31]: 30 µM | IC50 [23]: 50 µM | IC50 [32]: 10 µM
Structure (SMILES): Nc1nc2c(-c3cc(Br)c(Br)[nH]3)nccc2[nH]1 [AGELADINE A]
